pIC50, pKi: −log10 of the molar value. Converted amounts (≈) assume the structure as drawn. The source made the active and inactive calls. The calls are words filed in the database; no cut-off is given here.

The subject of series [1] is FEPD. Put plainly: Antiproliferative activity against human FEPD cells assessed as reduction in cell viability after 72 hrs by MTT assay.
The subject of another series is SU-DHL-6. Nature of the series: Antiproliferative activity against human SUDHL6 cells assessed as reduction in cell viability after 72 hrs by MTT assay. Conditions: SU-DHL-6, 72 h.
In another series the test system is H9. Nature of the series: Antiproliferative activity against human H9 cells assessed as reduction in cell viability after 72 hrs by MTT assay. As to conditions: H9, 72 h.
The next series deals with DOHH-2. Put plainly: Antiproliferative activity against human DOHH2 cells assessed as reduction in cell viability after 72 hrs by MTT assay. As to conditions: DOHH-2, 72 h.
Series [2] deals with Tyrosine-protein kinase Fyn (Homo sapiens, UniProt P06241). Nature of the series: Inhibition of recombinant full length N-terminal His6 tagged human FYN expressed in baculovirus infected sf21 cells using KVEKIGEGTYGVVYK as substrate in presence of [gamma33P]ATP by scintillation counting method. The method in brief:
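Fyn radiometric assay with 250 µM Src-peptide, 100 µM ATP plus γ-33P ATP, 0.00087% NP-40, 10-50 ng enzyme, 10% DMSO, 30 °C for 10 min. ID50 taken from velocity fits. Ki derived assuming ATP-competitive binding, with ATP Km 102 µM.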

The test system of series [3] is FEPD. Put plainly: Induction of cell cycle arrest in human FEPD cells assessed as accumulation at sub-G0 phase at 5 to 10 uM after 72 hrs by 7AAD staining based assay. The series is classed as functional.
In series [4] the target is Tyrosine-protein kinase Lyn (Homo sapiens, UniProt P07948). Nature of the series: Inhibition of LYN (unknown origin) using KVEKIGEGTYGVVYK as substrate in presence of [gamma33P]ATP as substrate in presence of [gamma33P]ATP by scintillation counting method. The method in brief: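 Lyn radiometric assay with 200 µM Src-peptide, 40 µM ATP plus γ-33P ATP, 0.0013% NP-40, 10-50 ng enzyme, 10% DMSO, 30 °C for 10 min. ID50 taken from velocity fits. Ki derived assuming ATP-competitive binding, with ATP Km 39.9 µM.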
Chain of Tyrosine-protein kinase Lyn (P07948 whole entry): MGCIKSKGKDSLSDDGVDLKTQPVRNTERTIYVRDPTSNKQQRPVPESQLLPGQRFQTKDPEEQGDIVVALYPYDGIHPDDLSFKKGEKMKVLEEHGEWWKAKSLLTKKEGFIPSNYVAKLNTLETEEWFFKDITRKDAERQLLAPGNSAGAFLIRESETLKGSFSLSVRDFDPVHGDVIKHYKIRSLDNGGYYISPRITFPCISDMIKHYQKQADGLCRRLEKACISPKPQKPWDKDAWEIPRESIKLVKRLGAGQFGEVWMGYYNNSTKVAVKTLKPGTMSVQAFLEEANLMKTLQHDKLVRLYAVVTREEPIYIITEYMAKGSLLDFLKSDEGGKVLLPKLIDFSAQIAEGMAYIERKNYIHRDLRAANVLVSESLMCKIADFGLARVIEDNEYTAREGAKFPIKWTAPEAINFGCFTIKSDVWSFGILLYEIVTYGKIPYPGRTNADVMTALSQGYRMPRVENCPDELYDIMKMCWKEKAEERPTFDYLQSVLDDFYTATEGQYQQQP

Series [5] deals with SU-DHL-8. Put plainly: Antiproliferative activity against human SUDHL8 cells assessed as reduction in cell viability after 72 hrs by MTT assay. Conditions: SU-DHL-8, 72 h.
Series [6] concerns HuT78. Nature of the series: Induction of cell cycle arrest in human HUT78 cells assessed as accumulation at sub-G0 phase at 5 to 10 uM after 72 hrs by 7AAD staining based assay. The class given is functional.
The test system of series [7] is HuT78. Put plainly: Antiproliferative activity against human HUT78 cells assessed as reduction in cell viability after 72 hrs by MTT assay. As to conditions: HuT78, 72 h.
The nature of series [8]: Apparent permeability of compound at 500 uM after 5 hrs by UV/LC-MS analysis based GI-PAMPA assay. The series is classed as ADME. The method in brief: (§1)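 GI-PAMPA run with donor compound at 500 µM final, diluted from 1 mM DMSO into pH 7.4 25.0 mM phosphate buffer. Filter coated with 1% (w/v) phosphatidylcholine in dodecane. Acceptor was 50% v/v DMSO/phosphate buffer. Incubated 5 h at r.t. with gentle shaking. Donor and acceptor wells quantified by UV/LC-MS peak area. Papp and membrane retention calculated by equation, in triplicate.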

In series [9] the test system is SU-DHL-8. Put plainly: Induction of cell cycle arrest in human SUDHL8 cells assessed as accumulation at sub-G0 phase at 5 to 10 uM after 72 hrs by 7AAD staining based assay. The series is classed as functional.
Series [10] in a line: Metabolic stability in human liver microsomes assessed as compound remaining at 50 uM after 1 hr by UV/LC-MS analysis relative to control. The class given is ADME, Microsome. Conditions: read-out: Stability. The method in brief:
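Human liver microsomes at 0.2 mg/mL with NADPH regenerating system, compound at 50 µM in pH 7.4 25 mM phosphate buffer, 37 °C for 1 h. Quenched with acetonitrile, then supernatant dried and taken up in methanol. Unmetabolized percentage measured by UV/LC-MS. Mean of at least three experiments.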

A short description of series [11]: Aqueous solubility of compound at 1 mg after 24 hrs by LC-MS/MS analysis. The series is classed as physicochemical. Conditions: water. The method in brief:
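Solid compound (1 mg) shaken in 1 mL water at 20 °C for 24 h, then filtered through 0.45 µm nylon. Dissolved concentration measured by LC-MS-MS against a methanol calibration curve, in triplicate. Mean of at least three experiments.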

Another series has as its system HH. Put plainly: Antiproliferative activity against human HH cells assessed as reduction in cell viability after 72 hrs by MTT assay.
Series [12] can be described thus: Membrane retention of compound at 500 uM after 5 hrs by UV/LC-MS analysis based GI-PAMPA assay relative to control. The series is classed as ADME. In a few lines: as §1
The next series deals with Farage. Put plainly: Antiproliferative activity against human Farage cells assessed as reduction in cell viability after 72 hrs by MTT assay.
Series [13] addresses Tyrosine-protein kinase Blk (Homo sapiens, UniProt P51451). Put plainly: Inhibition of BLK (unknown origin) using KVEKIGEGTYGVVYK as substrate in presence of [gamma33P]ATP as substrate in presence of [gamma33P]ATP by scintillation counting method.

Chain of Tyrosine-protein kinase Fyn (P06241 whole entry): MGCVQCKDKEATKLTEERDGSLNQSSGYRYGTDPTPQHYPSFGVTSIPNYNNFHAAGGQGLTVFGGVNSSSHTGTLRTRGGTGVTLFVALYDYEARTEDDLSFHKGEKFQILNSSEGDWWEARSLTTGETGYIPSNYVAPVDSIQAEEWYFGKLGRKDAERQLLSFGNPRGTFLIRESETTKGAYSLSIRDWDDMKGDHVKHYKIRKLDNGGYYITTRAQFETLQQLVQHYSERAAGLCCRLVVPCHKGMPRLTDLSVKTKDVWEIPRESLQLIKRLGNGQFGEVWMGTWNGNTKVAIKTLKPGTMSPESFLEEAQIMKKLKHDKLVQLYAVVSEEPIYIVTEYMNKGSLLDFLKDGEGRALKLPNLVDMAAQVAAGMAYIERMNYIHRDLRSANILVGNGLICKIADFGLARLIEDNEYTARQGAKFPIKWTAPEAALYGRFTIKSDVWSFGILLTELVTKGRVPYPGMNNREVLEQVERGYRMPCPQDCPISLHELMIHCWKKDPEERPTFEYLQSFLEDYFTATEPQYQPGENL
Chain of Tyrosine-protein kinase Blk (P51451 whole entry): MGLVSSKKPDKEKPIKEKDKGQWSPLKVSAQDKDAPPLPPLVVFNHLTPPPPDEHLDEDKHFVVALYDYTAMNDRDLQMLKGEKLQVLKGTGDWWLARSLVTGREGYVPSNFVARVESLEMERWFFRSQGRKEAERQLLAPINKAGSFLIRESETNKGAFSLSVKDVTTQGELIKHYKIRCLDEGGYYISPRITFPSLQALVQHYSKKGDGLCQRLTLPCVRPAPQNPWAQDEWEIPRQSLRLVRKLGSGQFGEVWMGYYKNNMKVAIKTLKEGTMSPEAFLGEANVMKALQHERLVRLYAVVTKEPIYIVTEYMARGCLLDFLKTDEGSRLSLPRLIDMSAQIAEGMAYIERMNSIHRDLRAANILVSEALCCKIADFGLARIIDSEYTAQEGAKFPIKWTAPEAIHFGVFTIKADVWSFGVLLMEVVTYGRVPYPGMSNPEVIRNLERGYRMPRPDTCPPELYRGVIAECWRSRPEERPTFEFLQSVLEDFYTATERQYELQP

`Nc1ncnc2c1c(-c1ccc(CO)cc1)nn2CC(Cl)c1ccccc1` (racemic): the pIC50 in the series with FEPD [1] was 4.96; in the series with SU-DHL-6, 5.03; in the series with H9 it was 5.47; with DOHH-2, 5.61; in the series on SU-DHL-8 [5], 5.21; in the series on HuT78 [7], 5.35. Besides, the results for the pIC50 in the series with HH and with Farage were 5.62 and 5.15, respectively. Besides, the figures for the pKi in [2] and in [4] were 6.92 and 6.72, respectively. Also, the outcome in the series with FEPD [3], in the series with HuT78 [6] and in the series on SU-DHL-8 [9] was Active. The Papp at 5 h, 500 µM in series [8] turned out to be 10.8 ×10⁻⁶ cm/s. The remaining at 1 h, 50 µM in [10] turned out to be 85%. Further, the concentration in solution in [11] (solubility at 24 h) was 0.09 µg/mL (≈ 0.237 µM). In series [12], this molecule displayed a R% of 15.2%.
For `Cc1ccc(-c2nn(CC(Cl)c3ccccc3)c3ncnc(N)c23)cc1` (stereo not drawn), the pIC50 in the series on FEPD [1] was below 4.00; in the series on SU-DHL-6 it was 4.63; in the series on H9 it was below 4.00; in the series with DOHH-2, 4.93; with SU-DHL-8 [5], 4.92; with HuT78 [7], 4.95. Moreover, the values for the pIC50 in the series with HH and with Farage were 4.83 and 4.72, respectively.
As for `Nc1ncnc2c1c(-c1ccc(Cl)cc1)nn2CCc1ccccc1`, the pIC50 in the series with FEPD [1] is 4.51; with SU-DHL-6, below 4.00; in the series on H9, below 4.00; in the series with DOHH-2 it was 4.93; in the series with SU-DHL-8 [5], 4.44; with HuT78 [7], below 4.00. The results for the pIC50 in the series on HH and with Farage were 4.74 and 4.73, respectively.
Turning to `Nc1ncnc2c1c(-c1ccc(I)cc1)nn2CC(Cl)c1ccccc1` (racemic), the pIC50 in the series on FEPD [1] is 4.69; in the series with SU-DHL-6 it was 4.88; with H9, 4.94; with DOHH-2, 5.43; in the series with SU-DHL-8 [5], 4.94; in the series on HuT78 [7], 4.92. The pIC50 with HH is 5.28; in the series on Farage, 4.90.
With `CCCc1ccc(-c2nn(CC(Cl)c3ccccc3)c3ncnc(N)c23)cc1` (racemic), the pIC50 is 4.54 in the series with FEPD [1]; 4.51 in the series on SU-DHL-6; 5.32 in the series on H9; 5.36 in the series with DOHH-2; 5.17 in the series with SU-DHL-8 [5]; 5.00 in the series with HuT78 [7]. The pIC50 in the series on HH is 4.31; in the series on Farage, 4.53.
As to `Nc1ncnc2c1c(-c1ccc(Cl)cc1)nn2CC(Cl)c1ccccc1` (stereo not drawn), the pIC50 in the series with FEPD [1] is 4.80; in the series with SU-DHL-6, 4.67; in the series on H9, 4.87; with DOHH-2, 4.94; in the series on SU-DHL-8 [5], 5.05; in the series on HuT78 [7], below 4.00. The figures for the pIC50 with HH and in the series with Farage were 4.86 and 4.83, respectively. Moreover, the pKi was 6.72 in series [13], 6.80 in series [2] and 6.72 in series [4]. Besides, the Papp at 5 h, 500 µM in series [8] was 9.95 ×10⁻⁶ cm/s. In series [10], the remaining at 1 h, 50 µM is 85.2%. This molecule showed a solubility at 24 h in series [11] of 0.01 µg/mL (≈ 0.026 µM). Further, the R% in series [12] came to 70.4%.
Regarding `Nc1ncnc2c1c(-c1ccc(CO)cc1)nn2CC(O)c1ccccc1` (racemic), the pIC50 in the series on FEPD [1] is 4.58; with SU-DHL-6 it was 4.47; in the series with H9 it was 4.65; in the series on DOHH-2, 4.92; in the series on SU-DHL-8 [5], 4.57; in the series on HuT78 [7] it was below 4.00. In addition, the pIC50 is 4.76 in the series on HH and 4.57 with Farage.
With `CC(Cn1nc(-c2ccc(F)cc2)c2c(N)ncnc21)c1ccccc1` (racemic), the pIC50 was below 4.00 with FEPD [1]; 4.64 with SU-DHL-6; 4.73 in the series on H9; 4.67 in the series with DOHH-2; 4.92 with SU-DHL-8 [5]; below 4.00 with HuT78 [7]. Moreover, the pIC50 in the series on HH is 4.93; in the series with Farage it was 4.64.
With `Cc1ccc(-c2nn(CCc3ccccc3)c3ncnc(N)c23)cc1`, the pIC50 with FEPD [1] is 4.67; in the series with SU-DHL-6 it was below 4.00; in the series with H9, below 4.00; in the series on DOHH-2 it was 5.01; in the series on SU-DHL-8 [5], 4.43; in the series with HuT78 [7], below 4.00. Further, the values for the pIC50 in the series with HH and with Farage were 4.76 and 4.80, respectively.
With `Nc1ncnc2c1c(-c1cccc(Cl)c1)nn2CC(Cl)c1ccccc1` (racemic), the pIC50 with FEPD [1] is 4.60; with SU-DHL-6, below 4.00; in the series with H9 it was 4.66; with DOHH-2, 4.56; in the series on SU-DHL-8 [5] it was 4.86; in the series with HuT78 [7], below 4.00. The values for the pIC50 with HH and with Farage were 4.37 and 4.51, respectively.
Take `CC(Cn1nc(-c2ccc([N+](=O)[O-])cc2)c2c(N)ncnc21)c1ccccc1` (racemic): the pIC50 in the series with FEPD [1], in the series with SU-DHL-6, in the series with H9, in the series with DOHH-2, in the series with SU-DHL-8 [5] and in the series with HuT78 [7] was below 4.00 throughout. Further, the pIC50 in the series with HH and in the series on Farage was below 4.00 throughout.
For `Nc1ncnc2c1c(-c1ccc(Br)cc1)nn2CC(Cl)c1ccccc1` (racemic), the pIC50 is 4.66 in the series with FEPD [1]; 4.34 in the series with SU-DHL-6; 4.66 in the series with H9; 4.96 in the series with DOHH-2; 4.93 with SU-DHL-8 [5]; 4.68 in the series on HuT78 [7]. Also, the pIC50 in the series on HH is 4.91; in the series on Farage, 4.87.
As to `Nc1ncnc2c1c(-c1ccccc1Cl)nn2CC(Cl)c1ccccc1` (racemic), the pIC50 was 4.41 in the series with FEPD [1]; below 4.00 in the series on SU-DHL-6; 4.41 in the series with H9; 4.58 in the series with DOHH-2; 4.74 with SU-DHL-8 [5]; below 4.00 with HuT78 [7]. Besides, the values for the pIC50 with HH and in the series on Farage were below 4.00 and 4.29, respectively.
`CCc1ccc(-c2nn(CC(Cl)c3ccccc3)c3ncnc(N)c23)cc1` (racemic): the pIC50 in the series on FEPD [1] was 4.67; with SU-DHL-6, 4.53; with H9 it was 4.62; in the series with DOHH-2 it was 4.67; in the series on SU-DHL-8 [5], 4.76; in the series with HuT78 [7] it was 4.24. In addition, the pIC50 was 4.68 with HH and 4.64 in the series with Farage.

(Values after ChEMBL document CHEMBL4359870, “Identification of a new family of pyrazolo[3,4-d]pyrimidine derivatives as multitarget Fyn-Blk-Lyn inhibitors active on B- and T-lymphoma cell lines” (Eur J Med Chem, 2019).)
